The source made the active and inactive calls. How the calls were made is not given here.
Target: Inward rectifier potassium channel 2 (Homo sapiens) (UniProt P63252)
Assay: Kir2.1 channel activation or block, dose response, selectivity assay for GIRK activator project, cell-based, human, thallium flux, concentration-response (AID 623984)
Procedure, shortened: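 Probe or stimulus: bicarbonate thallium stimulus (Tl2SO4, NaHCO3, pH 7.4) plus EC20 glutamate / Material: hKir2.1 T-REx-293 cells, tetracycline-induced / Incubation: 4 min compound pre-incubation before stimulus / Measured by: thallium flux fluorescence, FluoZin-2 AM dye, sampled at 1 Hz / Read-out basis: background-corrected fluorescence slope as % vehicle / Control set: vehicle and uninduced-cell wells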

Sequence of Inward rectifier potassium channel 2 (Homo sapiens) (P63252 whole entry, looked up): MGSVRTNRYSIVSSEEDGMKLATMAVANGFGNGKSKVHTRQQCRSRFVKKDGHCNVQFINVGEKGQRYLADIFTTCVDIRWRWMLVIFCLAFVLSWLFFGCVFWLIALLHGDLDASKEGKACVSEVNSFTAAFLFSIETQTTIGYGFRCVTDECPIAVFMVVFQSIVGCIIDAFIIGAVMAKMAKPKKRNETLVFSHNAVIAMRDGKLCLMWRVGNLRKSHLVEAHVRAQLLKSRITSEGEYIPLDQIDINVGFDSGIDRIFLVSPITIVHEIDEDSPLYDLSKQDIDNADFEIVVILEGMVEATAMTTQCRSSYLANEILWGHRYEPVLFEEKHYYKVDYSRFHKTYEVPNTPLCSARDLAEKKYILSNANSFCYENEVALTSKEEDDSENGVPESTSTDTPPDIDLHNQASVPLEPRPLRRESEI

## Cc1cc(NC(=O)Nc2ccc(F)c(F)c2)n(-c2ccccc2)n1
  outcome: inactive
